FGF22 binding: shifts melting point of recombinant human FGF22; recombinant FGF22 thermal shift, SYPRO orange fluorescence; percent of sucrose octasulfate shift, DMSO zero; activity (Tm shift, normalised), % at 9.99 µM; AID 651658; Q9HCT0; 1.5% of 340,000 active;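 active means mean Tm shift, scaled 0 neutral to 100 positive control, at about 1.3% or above, every replicate too, limit read from the data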
Target sequence (Q9HCT0 whole entry, looked up): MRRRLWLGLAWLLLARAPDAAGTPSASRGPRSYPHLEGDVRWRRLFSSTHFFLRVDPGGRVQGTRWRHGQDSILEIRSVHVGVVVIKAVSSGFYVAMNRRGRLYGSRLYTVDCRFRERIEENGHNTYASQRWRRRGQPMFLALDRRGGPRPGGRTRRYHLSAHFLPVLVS
XiGFP reactiv: reactivates the inactive X chromosome in mouse fibroblasts; XiGFP mouse fibroblasts, % GFP-positive cells imaging, 3 d; cells co-treated with 5-aza-dC sensitizer; scaled so ellipticine positive control = 100%; activation, % at 7.58 µM; 0.055% of 360,000 active;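 active means mean normalized replicate activation at least 10% and every replicate at or above 10%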;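 further: 0% = median of on-plate neutral control wells and 100% = ellipticine 6 µM median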
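System: SV40-immortalized XiGFP fibroblast cells, line 68-5-11 / Incubation: 3-day compound exposure, then 15 min fixation at room temperature / Compound: single concentration per compound, delivered by pin transfer / Buffer or medium: DMEM plus 5-aza-dC sensitizer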
DENV2 CPE: inhibitors of DENV2 cytopathic effect; DENV2-infected cells, cytopathic effect rescue, plate reader; CPE inhibition, % at 9.99 µM; 1.7% of 350,000 active; AID 651640; in the data active means CPE inhibition above about 20%, passing the limit was not always enough; tested in BHK-21 cells;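 further: 0% = median of neutral control wells and 100% = median of positive control wells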
ARNT-TACC3 inh: disrupts binding between human ARNT and TACC3. Q9Y6A5. AlphaScreen His-ARNT PAS-B/GST-TACC3 binding, luminescence; TACC3 fragment carries E629A point mutation. inhibition, % at 9.99 µM. 0.66% of 390,000 active;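 active means mean inhibition of replicates at least 50% and at least half of replicates each reaching 50%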;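 further: 0% = complete ARNT plus TACC3 wells and 100% = ARNT alone without TACC3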
FN deposit inh: fibronectin deposition inhibition. AH1F fibroblasts, Alexa488-fibronectin deposition fluorescence, overnight. AID 743247. 0.086% of 350,000 active. inhibition, % at 12.6 µM;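 active means mean inhibition across replicates of 30% or more, regardless of how many single replicates reach that level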;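 further: positive control wells lacked labelled fibronectin entirely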
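Material: AH1F fibroblast monolayer depositing Alexa488-labelled fibronectin into matrix / Amount: 10000 AH1F cells per well / Signal: fluorescence 485/525 nm / Medium: DMEM, 2% serum / Compound: single dose, pinned / Incubation: 1 h cell adhesion before compound, then overnight fibronectin incubation / Reagent: Alexa488-FN, 24 nM final / Read-out: inhibition of fibronectin deposition signal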
SIRT5 block: sirtuin-5 (human) deacylase inhibition. 1.1% of 330,000 active. inhibition, % at 15 µM. Q9NXA8. Purified SirT5, succinyl-peptide AMC, trypsin-coupled fluorescence; in the data active means inhibition above about 15%
Target sequence (Q9NXA8 whole entry, looked up): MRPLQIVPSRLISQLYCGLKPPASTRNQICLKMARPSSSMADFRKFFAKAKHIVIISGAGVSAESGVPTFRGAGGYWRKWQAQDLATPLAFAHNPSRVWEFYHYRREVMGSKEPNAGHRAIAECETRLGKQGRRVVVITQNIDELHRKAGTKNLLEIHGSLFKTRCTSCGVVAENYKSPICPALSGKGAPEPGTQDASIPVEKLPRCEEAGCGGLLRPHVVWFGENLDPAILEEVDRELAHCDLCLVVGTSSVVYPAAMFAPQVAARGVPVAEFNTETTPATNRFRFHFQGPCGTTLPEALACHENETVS
The depositor's hits bear a star; ? = inconclusive; . = no result given. Only some compounds are listed: those with a hit (about 3.8% of all), similar ones and a draw of the others.

SMILES | FGF22 binding | XiGFP reactiv | DENV2 CPE | ARNT-TACC3 inh | FN deposit inh | SIRT5 block
C[C@@H]1CCCCO[C@H](CN(C)C(=O)Nc2ccc(C(F)(F)F)cc2)[C@H](C)CN([C@H](C)CO)C(=O)c2cc(NS(C)(=O)=O)ccc2O1 | -1.3 | -0.8 | 4.3 | -0.2 | . | 5.6
Cc1ccc(C=C2SC(=S)N(CCCC(=O)Nc3cccc(C(=O)O)c3)C2=O)cc1 | 0.1 | 0.0 | -2.9 | . | -7.8 | -7.1
C[C@@H]1CN([C@@H](C)CO)C(=O)c2cc(C#CC3CCCCC3)cnc2O[C@H]1CN(C)C(=O)Nc1ccccc1 | -0.4 | -0.5 | -3.4 | -10.3 | 0.9 | 4.5
O=C(NC(=S)Nc1cc(S(=O)(=O)N2CCOCC2)ccc1N1CCOCC1)c1ccco1 | 0.3 | 0.1 | 4.1 | 1.6 | -7.9 | 4.1
COc1ccc2c3c([nH]c2c1)[C@@H](CO)N(C(=O)Nc1ccc(F)cc1)CC31CCN(Cc2cc(-c3ccccc3)on2)CC1 | 0.0 | 0.3 | -5.4 | . | . | 4.7
COc1ccccc1NC(=O)c1cccs1 | . | . | . | 0.0 | . | .
CC(N=Cc1cc([N+](=O)[O-])ccc1O)c1ccccc1 (configuration not stated) | 44.1* | 0.0 | -5.7 | . | -3.6 | 3.0
C[C@H](CO)N1C[C@H](C)[C@H](CN(C)S(C)(=O)=O)OCCCC[C@H](C)Oc2ccc(NC(=O)Nc3ccc(F)cc3)cc2C1=O | -0.2 | 0.0 | -13.8 | 6.3 | . | .
Cc1ccccc1-n1c(C)nnc1SCC(=O)N(C)C1CCS(=O)(=O)C1 (configuration not stated) | -0.7 | 0.0 | -0.8 | . | 6.5 | 0.7
C=CCSc1nnc(NC(=O)COc2ccccc2)s1 | 0.1 | 0.0 | ? | -6.2 | 34.0* | 10.9
CCCC#Cc1ccc2c(c1)O[C@@H](CN(C)C(=O)Nc1ccccc1F)[C@H](C)CN([C@@H](C)CO)S2(=O)=O | 0.2 | -0.6 | 2.9 | -4.1 | 4.5 | 16.5*
CC(C)c1ccc(/C=N/N2CCN(c3ccccn3)CC2)cc1 | -0.1 | 0.0 | 46.8* | 8.5 | -4.7 | -0.3
Cc1noc(C)c1S(=O)(=O)Nc1ccc2c(c1)CC(=O)N([C@H](C)CO)C[C@H](C)[C@H](CN(C)Cc1ccc3c(c1)OCO3)O2 | -0.2 | 0.1 | 51.1* | 8.2 | . | 1.8
Nc1nc2ccc(C(=O)NCCOC(=O)C3CCCCC3)cc2s1 | 0.6 | 0.1 | 3.1 | 65.5* | 15.3 | -3.0
Cn1c(-c2ccccc2)cccc1=O | . | . | . | 1.9 | -5.6 | .
C[C@@H]1CN([C@H](C)CO)C(=O)c2cc(-c3ccc(C(=O)N(C)C)cc3)cnc2O[C@@H]1CN(C)C | 0.4 | 0.0 | 11.1 | -3.7 | -1.4 | 4.9
C[C@@H]1CN([C@@H](C)CO)C(=O)c2cc(-c3ccccc3F)cnc2O[C@@H]1CN(C)C(=O)C1CCOCC1 | 0.2 | 1.2 | 60.1* | -4.1 | . | -0.9
CC1=[N+](C)N(c2ccccc2)C(=O)C1N=Cc1c(Cl)cccc1Cl (configuration not stated) | 43.2* | 0.2 | . | -10.3 | -5.9 | -4.8
COCC(=O)NC[C@@H]1[C@H](c2ccc(C3=CCCC3)cc2)[C@H](CO)N1C(=O)C1CC1 | -0.6 | 0.1 | -5.3 | 2.3 | 8.5 | -12.8
CC(C)CC(=O)NC(=S)Nc1cccc(NC(=O)c2ccccc2Cl)c1 | . | . | . | 6.4 | -0.4 | .
CC(NCC(O)COc1ccc2ccccc2c1)c1ccccc1 (configuration not stated) | -0.2 | 0.0 | 9.1 | -1.1 | 2.4 | 1.0
C[C@@H]1CCCCO[C@@H](CN(C)S(=O)(=O)c2ccccc2)[C@H](C)CN([C@H](C)CO)C(=O)c2cc(NS(=O)(=O)c3ccccc3)ccc2O1 | -0.6 | 0.5 | -8.4 | -0.2 | -11.1 | 5.3
C[C@@H]1CN([C@H](C)CO)C(=O)c2cc(NC(=O)Nc3ccc(C(F)(F)F)cc3)ccc2O[C@H]1CN(C)Cc1ccncc1 | -0.3 | 0.1 | 32.8* | 4.3 | . | 2.9

Source: PubChem BioAssay (Broad Institute)
